Measurements published in ChEMBL document CHEMBL1961794, “Regulation of circadian behaviour and metabolism by synthetic REV-ERB agonists” (Nature, 2012).
Active and inactive are the calls of the source. No cut-off for these calls is given here.

Assays:
Mus musculus [1] = assay: Change in plasma triglycerides in diet-induced obese mice over 30 days at 100 mg/kg ip; assay type: functional, organism-based; design: dose 100 mg/kg; settings: C57BL/6
Mus musculus [2] = assay: Change in plasma insulin in diet-induced obese mice over 30 days at 100 mg/kg ip; assay type: functional, organism-based; design: dose 100 mg/kg; settings: C57BL/6
Mus musculus [3] = assay: Change in plasma leptin in diet-induced obese mice over 30 days at 100 mg/kg ip; assay type: functional, organism-based; design: dose 100 mg/kg; settings: C57BL/6
Mus musculus [4] = assay: Change in plasma glucose in diet-induced obese mice over 30 days at 100 mg/kg ip; assay type: functional, organism-based; design: dose 100 mg/kg; settings: C57BL/6
Mus musculus [5] = assay: Change in plasma NEFA (non-esterified fatty acids) in diet-induced obese mice over 30 days at 100 mg/kg ip; assay type: functional, organism-based; design: dose 100 mg/kg; settings: C57BL/6
Mus musculus [6] = assay: Change in plasma IL-6 in diet-induced obese mice over 30 days at 100 mg/kg ip; assay type: functional, organism-based; design: dose 100 mg/kg; settings: C57BL/6
Mus musculus [7] = assay: Change in total plasma cholesterol in diet-induced obese mice over 30 days at 100 mg/kg ip; assay type: functional, organism-based; design: dose 100 mg/kg; settings: C57BL/6
[8] = target: T1, Nuclear receptor subfamily 1 group D member 1 (Homo sapiens, UniProt P20393); assay: REV-ERB-alpha mediated transcriptional suppression at Bmal1 promoter in HEK293 cell reporter assay; assay type: functional, cell-based
T1 sequence (P20393 whole entry): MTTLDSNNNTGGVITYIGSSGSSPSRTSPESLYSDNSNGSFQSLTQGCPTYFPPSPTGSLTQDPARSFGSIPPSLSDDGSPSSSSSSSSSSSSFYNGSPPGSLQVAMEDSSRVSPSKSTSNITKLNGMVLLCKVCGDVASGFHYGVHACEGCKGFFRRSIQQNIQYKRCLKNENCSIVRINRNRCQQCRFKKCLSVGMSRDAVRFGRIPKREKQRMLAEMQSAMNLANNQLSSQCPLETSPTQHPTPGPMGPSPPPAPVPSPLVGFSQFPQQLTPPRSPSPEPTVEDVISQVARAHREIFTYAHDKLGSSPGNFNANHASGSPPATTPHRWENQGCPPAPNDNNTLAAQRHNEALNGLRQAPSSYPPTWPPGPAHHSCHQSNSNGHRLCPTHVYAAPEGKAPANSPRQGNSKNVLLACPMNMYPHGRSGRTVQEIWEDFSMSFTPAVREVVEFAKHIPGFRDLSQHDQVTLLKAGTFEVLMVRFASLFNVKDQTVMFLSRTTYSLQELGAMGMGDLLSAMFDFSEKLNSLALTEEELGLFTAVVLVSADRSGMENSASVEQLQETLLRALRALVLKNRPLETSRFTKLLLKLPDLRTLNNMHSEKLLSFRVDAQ

[9] = Plasma concentration after 2 hours at 10mg/kg ip dose (10mg/ml suspension in 10%DMSO/10%Tween80); assay type: ADME, organism-based; settings: mouse, read-out: Conc_plasma
Outline: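 Mice received a single 10 mg/kg i.p. dose as a 10 mg/ml suspension in DMSO/Tween80/water (10/10/80). Plasma was sampled at 1, 2, 4 and 8 h post-injection and drug concentration reported in μM. Mean ± s.e.m., n=3.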

Mus musculus [10] = species on record: Mus musculus; assay: Inhibition of circadian oscillations in SCN explants from Per2-luc transgenic mouse; assay type: functional, tissue-based
[11] = Decrease in wheel-running behavior in mice in constant darkness; assay type: functional; settings: Mus musculus
[12] = Brain concentration after 2 hours at 10mg/kg ip dose (10mg/ml suspension in 10%DMSO/10%Tween80); assay type: ADME, organism-based; settings: mouse, read-out: Conc_brain
Outline: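 Mice given a single 10mg/kg i.p. dose as a 10mg/ml suspension in 10/10/80 DMSO/Tween80/water. Brain levels (μM) measured at 2h and 8h post injection, with plasma sampled at 1, 2, 4 and 8h. Mean ± s.e.m., n=3.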

[13] = Decrease in Srebf1 gene expression; assay type: functional; settings: Mus musculus, Liver
Fibroblast = assay: Inhibition of circadian oscillations in fibroblasts from Per2-luc transgenic mice; assay type: functional, cell-based; settings: Mus musculus
Outline: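 Fibroblasts (MEFs) were isolated from Per2^luc transgenic mice and treated with 5 μM compound. Circadian oscillation amplitude was followed by continuous bioluminescence recording in two independent experiments.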

[14] = Toxicity in CL57BL6 mice after 7 days treatment at 100 mg/kg b.i.d in hematology screen; assay type: organism-based, C57BL/6; design: dose 100 mg/kg; settings: mouse, in vivo, 168 h
Outline: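 Vehicle-controlled C57Bl6 mice dosed chronically at 100 mg/kg b.i.d. for 7 days. Complete blood count: WBC, neutrophil, lymphocyte, monocyte, eosinophil and basophil counts and percentages; RBC, Hb, HCT, MCV, MCH, MCHC, RDW, platelet count and MPV. Mean ± s.e.m., n=6.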

Structure (SMILES)	Plasma triglyceride (Mus musculus [1])	Plasma insulin (Mus musculus [2])	Plasma leptin (Mus musculus [3])	Plasma glucose (Mus musculus [4])	Plasma NEFA (Mus musculus [5])	Plasma IL-6 (Mus musculus [6])	Plasma cholesterol (Mus musculus [7])	IC50 [8]	concentration at 2 h [9]	Reduced_circadian_oscillation (Mus musculus [10])	ED50 [11]	concentration at 2 h [12]	ED50 [13]	Reduced_circadian_oscillation (Fibroblast)	Toxicity [14]
CCOC(=O)N1CCC(CN(Cc2ccc(Cl)cc2)Cc2ccc([N+](=O)[O-])s2)C1 (stereo not given) [SR9009]	-12%	-35%	-80%	-19%	-23%	-72%	-47%	–	–	–	–	–	–	–	–
CCCCCNC(=O)N1CCC(CN(Cc2ccc(Cl)cc2)Cc2ccc([N+](=O)[O-])s2)C1 (stereo not given) [SR9011]	–	–	–	–	–	–	–	0.62 µM (agonist)	0.53 µM	Active	56 mg/kg	0.24 µM	67 mg/kg	Active	Not Toxic
